Two compounds from ChEMBL document CHEMBL1137664, “Conflicting requirements of Plasmodium falciparum dihydrofolate reductase mutations conferring resistance to pyrimethamine-WR99210 combination” (Antimicrob Agents Chemother, 2007) can be followed below.

Structures are written as SMILES.

The nature of assay [1]: Inhibition of pyrimethamine-resistant form-3 Plasmodium falciparum N51I, C59R, S108N, I164L, I150V, N182I, N201D mutant expressed in Escherichia coli BL21(DE3) by Michaelis-Menten based competitive inhibition assay.
Assay [2] has as its target T1, Bifunctional dihydrofolate reductase-thymidylate synthase (Plasmodium falciparum (isolate 3D7), UniProt Q8I1R6, C59R/I164L/K96N/N51I/S108N). The assay can be described thus: Inhibition of pyrimethamine-resistant form-2 Plasmodium falciparum N51I, C59R, S108N, I164L, K96N mutant expressed in Escherichia coli BL21(DE3) by Michaelis-Menten based competitive inhibition assay.

Assay [3] is described as follows: Inhibition of pyrimethamine-resistant form-1 Plasmodium falciparum N51I, C59R, S108N, I164L, D187A mutant expressed in Escherichia coli BL21(DE3) by Michaelis-Menten based competitive inhibition assay.
Assay [4] can be described thus: Inhibition of WR99210-resistant form-3 Plasmodium falciparum N51I, C59R, N108T, I164L mutant expressed in Escherichia coli BL21(DE3) by Michaelis-Menten based competitive inhibition assay.
Assay [5] is described as follows: Inhibition of WR99210-resistant form-1 Plasmodium falciparum I51N, C59R, N108S, I164L mutant expressed in Escherichia coli BL21(DE3) by Michaelis-Menten based competitive inhibition assay.
The nature of assay [6]: Inhibition of Plasmodium falciparum DHFR QM template N51I, C59R, S108N, I164L mutant expressed in Escherichia coli BL21(DE3) by Michaelis-Menten based competitive inhibition assay.
Assay [7] can be described thus: Inhibition of Plasmodium falciparum DHFR-TS QM template N51I, C59R, S108N, I164L mutant expressed in Escherichia coli BL21(DE3) by Michaelis-Menten based competitive inhibition assay.
Assay [8] can be described thus: Inhibition of Plasmodium falciparum DHFR-TS QM template N51I, C59R, S108N, I164L mutant expressed in Escherichia coli BL21(DE3). The method, boiled down:
(§1)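 The recombinant enzyme was expressed in E. coli BL21(DE3) and purified by methotrexate-Sepharose affinity chromatography. Each reaction was started by adding 0.008 to 0.01 U of enzyme in the presence of varying inhibitor amounts. DHFR activity was read on a microplate spectrophotometer, and IC50 was taken from the inhibition data.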

A short description of assay [9]: Inhibition of WR99210-resistant form-A Plasmodium falciparum DHFR-TS I51N, C59R, N108S, L164I, D54N mutant expressed in Escherichia coli BL21(DE3). A digest of the protocol: as §1
A short description of assay [10]: Inhibition of Plasmodium falciparum DHFR QM template N51I, C59R, S108N, I164L mutant expressed in Escherichia coli BL21(DE3). A digest of the protocol: as §1
Assay [11] in a line: Inhibition of WR99210-resistant form-1 Plasmodium falciparum I51N, C59R, N108S, I164L mutant expressed in Escherichia coli BL21(DE3). The method, boiled down:
as §1

Assay [12] is described as follows: Inhibition of WR99210-resistant form-2 Plasmodium falciparum N51I, C59R, N108S, I164L mutant expressed in Escherichia coli BL21(DE3). A digest of the protocol: as §1
A short description of assay [13]: Inhibition of WR99210-resistant form-3 Plasmodium falciparum N51I, C59R, N108T, I164L mutant expressed in Escherichia coli BL21(DE3). The method, boiled down: as §1
Assay [14] can be described thus: Inhibition of pyrimethamine-resistant form-1 Plasmodium falciparum N51I, C59R, S108N, I164L, D187A mutant expressed in Escherichia coli BL21(DE3). The method, boiled down:
as §1

The target in assay [15] is T1, Bifunctional dihydrofolate reductase-thymidylate synthase. The assay can be described thus: Inhibition of pyrimethamine-resistant form-2 Plasmodium falciparum N51I, C59R, S108N, I164L, K96N mutant expressed in Escherichia coli BL21(DE3).
Assay [16] is described as follows: Inhibition of pyrimethamine-resistant form-3 Plasmodium falciparum N51I, C59R, S108N, I164L, I150V, N182I, N201D mutant expressed in Escherichia coli BL21(DE3). The method, boiled down: as §1
Assay [17] in a line: Inhibition of WR99210-resistant form-2 Plasmodium falciparum N51I, C59R, N108S, I164L mutant expressed in Escherichia coli BL21(DE3) by Michaelis-Menten based competitive inhibition assay.

T1 sequence (Q8I1R6 whole entry N51I/C59R/K96N/S108N/I164L): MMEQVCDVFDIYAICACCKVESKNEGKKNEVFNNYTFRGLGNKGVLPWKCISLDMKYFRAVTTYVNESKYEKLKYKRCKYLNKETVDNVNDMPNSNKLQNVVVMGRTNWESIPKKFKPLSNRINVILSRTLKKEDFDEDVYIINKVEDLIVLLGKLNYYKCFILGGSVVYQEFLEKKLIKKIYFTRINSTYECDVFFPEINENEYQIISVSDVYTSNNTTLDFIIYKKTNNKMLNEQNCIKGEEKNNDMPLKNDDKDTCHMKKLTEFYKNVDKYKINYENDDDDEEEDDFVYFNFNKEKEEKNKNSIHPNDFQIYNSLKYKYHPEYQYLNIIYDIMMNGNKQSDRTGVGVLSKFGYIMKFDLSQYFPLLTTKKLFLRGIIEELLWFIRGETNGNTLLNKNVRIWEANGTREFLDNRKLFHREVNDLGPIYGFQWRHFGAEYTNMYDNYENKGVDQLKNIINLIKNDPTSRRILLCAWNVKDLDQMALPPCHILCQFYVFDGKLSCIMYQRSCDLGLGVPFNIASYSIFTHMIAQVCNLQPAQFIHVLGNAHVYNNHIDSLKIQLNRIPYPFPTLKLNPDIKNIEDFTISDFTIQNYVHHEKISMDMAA

Turning to `CC1(C)N=C(N)N=C(N)N1OCCCOc1cc(Cl)c(Cl)cc1Cl`, the Ki was 147 nM in assay [1]; 292 nM in assay [2]; 514 nM in [3]; 72.4 nM in assay [4]; 8.09 nM in assay [5]; 859 nM in assay [6]. In addition, the Ki in [7] turned out to be 209 nM; in assay [17], 17.6 nM. For the same compound, the IC50 was 160 nM in assay [8]; 40000 nM in assay [9]; 50 nM in [10]; 200 nM in assay [11]; 60 nM in assay [12]; 680 nM in [13]. The IC50 worked out at 50 nM in assay [14], 90 nM in assay [15] and 920 nM in [16].

Take `CCc1nc(N)nc(N)c1-c1ccc(Cl)cc1` [PYRIMETHAMINE]: the Ki in assay [1] turned out to be 1.07 nM; in [3], 1.24 nM; in assay [4] it was 15.5 nM; in [5] it was 3.57 nM; in [6] it was 1.9 nM; in assay [7], 2.1 nM. Also, the Ki in assay [17] was 7.26 nM. For the same compound, the IC50 in [8] was 170 nM; in [9], 7200 nM; in assay [10] it was 420 nM; in assay [11], 90 nM; in assay [12], 10 nM; in assay [13], 1820 nM. In addition, the results for the 50% inhibitory concentration (IC50) in assay [14] and in [16] were 870 nM and 3470 nM, respectively.
